Experiment [1] deals with T1, Polyunsaturated fatty acid lipoxygenase ALOX15 (Homo sapiens) (UniProt P16050).
T1 sequence (whole entry): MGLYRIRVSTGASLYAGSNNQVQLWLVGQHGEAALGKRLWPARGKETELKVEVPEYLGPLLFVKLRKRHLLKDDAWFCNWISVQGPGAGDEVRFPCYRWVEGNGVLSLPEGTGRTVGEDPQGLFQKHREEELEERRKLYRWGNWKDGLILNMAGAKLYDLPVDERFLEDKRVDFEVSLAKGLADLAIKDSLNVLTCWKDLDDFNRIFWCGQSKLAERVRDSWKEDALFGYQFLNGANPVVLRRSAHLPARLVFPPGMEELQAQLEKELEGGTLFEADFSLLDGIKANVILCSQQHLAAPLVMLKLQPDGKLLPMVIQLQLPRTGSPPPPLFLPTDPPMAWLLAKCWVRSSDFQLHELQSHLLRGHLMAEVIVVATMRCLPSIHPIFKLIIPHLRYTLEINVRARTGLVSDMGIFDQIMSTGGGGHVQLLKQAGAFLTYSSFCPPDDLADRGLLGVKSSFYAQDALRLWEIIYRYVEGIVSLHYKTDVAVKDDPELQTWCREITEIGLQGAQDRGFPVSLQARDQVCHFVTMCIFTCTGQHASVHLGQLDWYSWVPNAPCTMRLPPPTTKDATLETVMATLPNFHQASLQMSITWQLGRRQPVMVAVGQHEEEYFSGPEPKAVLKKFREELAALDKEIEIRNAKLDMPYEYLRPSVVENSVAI
Briefly: Activation of wild-type His6-tagged human 15-LOX expressed in Escherichia coli Rosetta DE3 assessed as 15-HpETE formation at 40 uM pre-incubated for 1 min before arachidonic acid substrate addition by cell free assay.

The target in experiment [2] is T2, Polyunsaturated fatty acid lipoxygenase ALOX15 (Homo sapiens, UniProt P16050).
T2 sequence (P16050 whole entry): T1 sequence (whole entry)
Description: Binding affinity to wild-type His6-tagged human 15-LOX expressed in Escherichia coli Rosetta DE3 by SPR assay. Summed up: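 15-LOX amine-coupled to a CM5 chip at 800 RU, 25 °C, in PBS-P pH 7.4. Compound concentrations in 5% DMSO injected serially; regenerated by buffer washing. KD from Hill fit of response units.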
A general note: In SPR one partner is held on a chip, and binding of the other changes the refractive index at the surface.

Each structure is given as a SMILES string. pKd: −log10 of the molar value.

As a reminder, the pKd is the negative decadic logarithm of the Kd, by convention in mol/L. Consider `c1cc2c3c(cccc3c1)-c1n[n+]3cc4ccccn4c3cc1-2`, for which the %max in experiment [1] is 84%. Moreover, the pKd in experiment [2] is 5.36.

On to `C[n+]1cn(/N=C/c2ccccc2)c2ccccc21`, for which, in experiment [1], the %max is 61%. Besides, the pKd in experiment [2] was 4.82.
